In ChEMBL document CHEMBL4513216, “Probing the Open Global Health Chemical Diversity Library for Multistage-Active Starting Points for Next-Generation Antimalarials” (ACS Infect Dis, 2020) one finds cytotoxicity data, which are given here for 97 molecules.

This series in a line: Toxicity liver stage against HepG2, at 10uM. The class given is cell-based. Details: test concentration 10 uM, cell line HepG2-A16-CD81EGFP. Conditions: human, HepG2-A16-CD81EGFP cells; read-out: INHIBITION
In short, it runs like this: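 Uninfected HepG2-A16-CD81EGFP cells, 3 × 10^3 per well, 1536-well, plated on prespotted compound at 10 μM final, parasite-free screening media added to match infected plates; puromycin 10 μM positive, DMSO 0.5% negative; run in parallel with 48 h PbLuc assay at 37 °C, 5% CO2; viability by CellTiter-Glo luminescence, normalized to controls.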
Turning to `COC(=O)[C@H](C)NC(=O)CSCc1nc2sc(C(C)C)cc2c(=O)[nH]1`, the cytotoxicity at 10 µM is 2.87%.
With `Cn1cc(NC(=O)CNC(=O)N2CCN(c3ccc(Cl)cc3)CC2)cn1`, the cytotoxicity at 10 µM turned out to be 6.9%.
Under `Cc1nn2c(-c3cnn(C)c3)nnc2s1` stands -15.4%; under `Cc1cc(C)nc(NCCCC(=O)NCCn2ccc3ccccc32)n1`, -0.1%.
Next, `NC(=O)C1CCN(C(=O)c2cc(Br)ccc2-n2cnnn2)CC1`: 13.1%; `Cc1noc(C)c1CCC(=O)N1CCN(CCn2cccn2)CC1`: -24.2%; `Cc1noc(-c2ccc(N3CCCC(C(=O)N4CCSCC4)C3)nc2)n1` (configuration not stated): -2.45%.
Under `Cc1ccc(N2CC[C@H](OCC3CC3)[C@@H]2Cc2cnn(C)c2)nn1` stands -10.7%; under `CCN(Cc1nonc1C)C(=O)Cn1nc(C(F)(F)F)cc1C1CC1`, 1.45%.
Take `Cc1nn(C)c2c(=O)n(Cc3ccccc3)nnc12`: the cytotoxicity at 10 µM was 5.53%.
Under `Cc1cccc(-n2nnnc2C2(NCc3ccco3)CCCCC2)c1` stands 6.27%; under `Cn1ccc(C(=O)N2CCCC2c2cc(CCO)[nH]n2)n1` (configuration not stated), 3.31%.
For the molecule `CC(C)C(=O)N1CCC(c2c(C(N)=O)sc3ccccc23)C1` (configuration not stated), the cytotoxicity at 10 µM was -2.66%.
For `COCC(=O)N1CCCC(c2nc(N)ncc2-c2cccc(F)c2)C1` (configuration not stated), the cytotoxicity at 10 µM is -0.6%.
`Cc1cc(Cc2ccccc2)cc(C2CCCNC2)n1` (configuration not stated): the cytotoxicity at 10 µM is -5.89%.
Under `c1cc(CCNc2ncc(-c3cnccn3)c(C3CC3)n2)ccn1` stands 13.5%; under `C[C@@H]1CN2C[C@H](O)CC2CN1Cc1ccc2nccnc2c1` (some centres not stated), 5.62%; under `C[C@H]1CN2C[C@H](O)CC2CN1Cc1ccncc1` (some centres not stated), -3.02%.
Under `COc1cccc(S(=O)(=O)N2C[C@H](OC)[C@]3(CCCO3)C2)c1` stands -25.7%.
Under `CC(C)CNC(=O)C[S+]([O-])Cc1csc(C2CCCCC2)n1` (configuration not stated) stands -48.5%; under `CN(Cc1c(F)cccc1Cl)C(=O)Cn1cnc(C#N)n1`, -5.5%; under `CC(C)(NCc1cccc(C(N)=O)c1)c1ccc2c(c1)OCO2`, 3.15%.
As for `CNC(=O)c1cccc(CN2CCN(C3=NCC(C)(C)S3)CC2)c1`, the cytotoxicity at 10 µM is -2.37%.
On to `CC(C)OCCN1CCC(Nc2ncc(Br)cn2)CC1`, for which the cytotoxicity at 10 µM turned out to be 2.83%.
Under `Cc1cc(CN(C)C(=O)CNS(=O)(=O)c2cccs2)no1` stands -33.4%; under `CNC(=O)N1CCOCC1c1c(C)nn(C)c1C` (configuration not stated), -7.11%; under `CC1CCC(NS(=O)(=O)CC(=O)NC2(C(N)=O)CCCC2)CC1` (configuration not stated), -4.12%.
With `Cc1cccc(OCCNC(=O)Cn2ccc(C)cc2=O)c1`, the cytotoxicity at 10 µM is -1.63%.
Next, `COc1ccc(CNc2nc(N3CCOCC3)ns2)cc1`: -4.77%.
As to `NC(=O)N1CCCC1COC(=O)c1cc(F)ccc1F` (configuration not stated), the cytotoxicity at 10 µM is -0.743%.
On to `COCCN1CCC(NC(=O)Nc2cccc(F)c2)C1` (configuration not stated), for which the cytotoxicity at 10 µM is -0.898%.
Next, `CCc1nc(C2CCCN(C(=O)C3=NN(C(C)C)C(=O)CC3)C2)no1` (configuration not stated): -7.28%; `CCc1nc2c(s1)C(N(C)C(=O)c1cc[nH]n1)CCC2` (configuration not stated): 7.76%.
Under `O=C(NCCCn1cccn1)N1CCCC1c1ccsc1` (configuration not stated) stands -7.86%.
As for `Cc1nn(C)c(C)c1C1COCCN1c1ncnc2c(C)cccc12` (configuration not stated), the cytotoxicity at 10 µM was determined as 6.54%.
Regarding `CC(Cn1cncn1)NC(=O)Nc1ccc(COC2CCCC2)cc1` (configuration not stated), the cytotoxicity at 10 µM was -1.47%.
Under `CCOC(=O)NCCNC(=O)c1cc(Br)cn1C(C)C` stands 9.08%; under `CCNC(=O)Cc1c(C)nc2c(c1C)c(=O)[nH]n2C`, 2.62%.
Next, `CN(C)C(=O)Cn1cc(C(=O)N2CCCc3cccc(F)c32)nn1`: 1.81%; `CN(Cc1ccccc1)C(=O)CCNc1ncccc1C#N`: 4.55%.
For `CC(NC(=O)NCCNc1cccc(F)c1C#N)c1nccs1` (configuration not stated), the cytotoxicity at 10 µM was -1.84%.
Under `N#CC1(NC(=O)c2ccn(-c3ccccc3Cl)n2)CCSC1` (configuration not stated) stands 0.462%; under `CC(C)COC(C)C(=O)N1CCCCC1` (configuration not stated), -5.66%.
Turning to `CS(=O)(=O)CCN(Cc1cccc(O)c1)C1CCC(O)CC1` (configuration not stated), the cytotoxicity at 10 µM worked out at 5.38%.
Under `CC(=O)Nc1nc(C(=O)NCCOc2cccc(F)c2)cs1` stands 7.9%; under `O=C(Cn1cnnn1)Nc1ccc(F)cc1OCC1CC1`, 5.38%; under `CCN(Cc1cccs1)C(=O)c1ccc(=O)n(C)c1`, -9.56%.
Under `O=C(CCc1ccccc1)N1CCC(c2n[nH]c(C3CC3)n2)CC1` stands -5.35%; under `Cc1noc(C(C)N2CCc3[nH]c4ccc(Cl)cc4c3C2)n1` (configuration not stated), 1.99%.
On to `Cc1cc(CNc2ccccc2N2CCCCC2)no1`, for which the cytotoxicity at 10 µM is -1.31%.
Under `COCCc1noc(CN(C)c2cc(C)ncn2)n1` stands 11.9%; under `Cc1nc(CNC(=O)N(Cc2ccccc2)CC(C)(C)O)oc1C`, -2.28%; under `Cc1ccc(CNC(=O)N2CCc3ccccc3C2CO)s1` (configuration not stated), 2%.
Under `O=C(NC1CC1)c1cc(NC(=O)N2CCCC(O)C2)ccc1Cl` (configuration not stated) stands -15.5%.
In the case of `O=C(c1cccnc1)N1C[C@@H]2OCCN(CCN3CCCC3)[C@@H]2C1`, the cytotoxicity at 10 µM is -71.2%.
`COCCC1COC2(CCN(C(=O)Cc3ccccc3)CC2)C1` (configuration not stated): the cytotoxicity at 10 µM was -69.2%.
Under `Cn1cc(C[C@H]2[C@@H](OCC3CC3)CCN2C(=O)c2ccc[nH]2)cn1` stands -72.7%.
Under `CN1CC2(CCN(C(=O)c3coc4c3C(=O)CCC4)C2)OC1=O` (configuration not stated) stands -2.36%.
Under `Cc1cc(N2CCCN(C(=O)Cc3cc(F)cc(F)c3)CC2)ccn1` stands -6.7%.
Take `c1ccc(CN2CCC(Cc3noc(C4CC4)n3)CC2)cc1`: the cytotoxicity at 10 µM was found to be 5.56%.
Next, `CN1CCC(N2CCC(c3ccccc3C(=O)O)C2)CC1` (configuration not stated): -1.05%; `CCC(O)C1CCN(C(=O)Nc2nc(-c3ccccc3)ns2)CC1` (configuration not stated): -130%.
Next, `COc1ccccc1CCC(=O)N1C[C@H](c2ccccc2)[C@@H](N)C1`: -3.79%; `CC(C)CN1CCC(c2nnc(CN3CCCC3)n2C2CC2)CC1`: -8.85%; `Cc1nc(NCc2coc(-c3ccccc3)n2)cc(C2CCNCC2)n1`: 7.94%.
For `CC(C)c1noc(C2CCCN2S(=O)(=O)Cc2ccc(F)cc2)n1` (configuration not stated), the cytotoxicity at 10 µM came out at 3.88%.
As for `COc1ccc2[nH]cc(CCNC(=O)C3CCCN(C(C)=O)C3)c2c1` (configuration not stated), the cytotoxicity at 10 µM is -5.58%.
Under `CC(C)=CCC1(CO)CCCN(S(C)(=O)=O)C1` (configuration not stated) stands -5.13%; under `Nc1ccnc(N2CCC(CCc3ccccc3)(C(=O)O)CC2)n1`, -3.65%; under `CNCC(=O)N[C@H]1CN(c2nc(C)c3c(n2)CCCC3)C[C@@H]1C1CC1`, 13.2%.
Take `Cc1ccc(C)c2c(O)cc(CNCC(N)=O)nc12`: the cytotoxicity at 10 µM is -3.35%.
Next, `CN(C)c1cncc(-c2ccnc3c2ccn3C)n1`: 5.51%.
For `CN1C(=O)C2(CCCN(C(=O)c3ccc(=O)n(C)n3)C2)c2ccccc21` (configuration not stated), the cytotoxicity at 10 µM came to 4.65%.
As to `Cc1noc(CN(C)c2nc(-c3ccco3)nc3c2CCN(C)CC3)n1`, the cytotoxicity at 10 µM was -0.0198%.
For the molecule `COc1cccc(OCC2CCCN(C(=O)Cc3cccc(O)c3)C2)c1` (configuration not stated), the cytotoxicity at 10 µM is -18.9%.
Under `Cc1ccc(C)c2c(O)cc(CNCc3ccc(S(N)(=O)=O)cc3)nc12` stands -9.06%; under `O=C(CN1CC(n2cccn2)C1)NCCCN1CCCC1=O`, -29.9%; under `CC(C)c1ncc2c(n1)CN(Cc1nc(-c3ccccn3)no1)CC2`, 1.59%.
Under `CCc1ncc2c(n1)CN(Cc1nc(-c3cccs3)no1)CC2` stands -7.82%; under `Cn1ccc(C(=O)N2CCN(c3nccs3)CC2)cc1=O`, -18.1%; under `Cn1cc(C(=O)N2CCN(c3ncccn3)CC2)ccc1=O`, -7.82%.
Next, `CCOc1ccccc1CNCC1CCN(CC(C)O)CC1` (configuration not stated): -9.04%.
In the case of `Cc1cccc(NC2CCN(C(=O)Nc3cn[nH]c3)CC2)n1`, the cytotoxicity at 10 µM is -26.7%.
Regarding `CN(Cc1nc2ccccc2o1)C1CCCN(c2cccnn2)C1` (configuration not stated), the cytotoxicity at 10 µM is -9.43%.
Regarding `CCn1cnnc1CNC(=O)NC(C)c1ccc(Cl)s1` (configuration not stated), the cytotoxicity at 10 µM is -23.1%.
Under `CC(O)CN1CCC(CNCc2ccc(C(N)=O)cc2)CC1` (configuration not stated) stands -9.83%; under `CCOc1ccccc1OC1CCN(C(=O)c2cc[nH]n2)CC1`, -4.53%; under `COc1ccc2c(c1)CCCN2Cc1nc2c(cnn2C)c(=O)[nH]1`, -3.3%.
Under `Cc1cccc(C2(NC(=O)CCN3C(=O)CCC3=O)CCCC2)c1` stands -17.4%; under `CN(C(=O)c1ccccc1Cl)C1CCN(c2ccccn2)CC1`, -0.577%.
Under `Cc1nc(C)n(CC2CCCCN2CC(=O)N(C)Cc2ccco2)n1` (configuration not stated) stands 2.65%.
Turning to `CN(C)C(=O)[C@H]1C[C@H]2OCC[C@H]2N(Cc2ccc3c(c2)OCO3)C1`, the cytotoxicity at 10 µM is -71.3%.
Under `Cn1cccc1C(=O)N1CCC2(CC1)CN(c1ccccn1)CCO2` stands -10.8%; under `CN(C)C(=O)[C@@H]1CCO[C@@H]2CCN(CCc3ccccc3)C[C@@H]21`, -9.55%.
Consider `Cc1noc([C@@H]2C[C@H]3CN(C(=O)C4CCN(C)CC4)C[C@H]3O2)n1`, for which the cytotoxicity at 10 µM is -71.2%.
As for `COCC(=O)N1C[C@H]2CN(Cc3csc(C)n3)C(=O)[C@H]2C1`, the cytotoxicity at 10 µM is -77.2%.
For the molecule `CC1CCN(c2nc3cn(Cc4cccc(F)c4)c(=O)c-3c[nH]2)CC1`, the cytotoxicity at 10 µM worked out at 4.52%.
